Measurements reported in the RNAGym collection of RNA variant scans (doi:10.1126/science.aae0568).
Fewer inactive variants are shown than the library holds.

B1: tRNA (parent)
chain: GUUCCGUUGGCGUAAUGGUAACGCGUCUCCCUCCUAAGGAGAAGACUGCGGGUUCGAGUCCCGUACGGAACG

Variants of: B1
Test: yeast fitness relative to wild type (ratio to wild type); higher = fitter; tRNA-Arg(CCU), competitive growth, 37 C, YPD
Method in brief: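 Gene amplicons from the start population and from each of six end populations were read by 100-nucleotide paired-end sequencing. Those end populations came from pooled Saccharomyces cerevisiae strains carrying tRNA-Arg(CCU) gene variants at the native locus, competed in YPD at 37°C for 24 hours. Fitness relative to wild type was worked out from changes in genotype frequencies. Genotypes needed ≥ 100 starting reads, and estimates < 0.5 were set to 0.5.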
U3A A14C A21C G41A G44C U47C C49U G56A showed a yeast fitness of no more than 0.5.
Work on U3A C4U C33U C61A yielded a yeast fitness of no more than 0.5.
In the case of U2G U28A C29G G51A G56A G67C, the yeast fitness is reported as no more than 0.5.
Work on U2G U47G yielded a yeast fitness of 0.546.
Variant U2G C4U C29G has a yeast fitness of no more than 0.5.
In the case of U2G G44C G58C, the yeast fitness is reported as 0.647.
With U2G C4A A37U the yeast fitness was no more than 0.5.
Work on U3A A14G A15G A20U A37G G41A C62U C66U yielded a yeast fitness of no more than 0.5.
U2G C11U A45C U53G gave a yeast fitness of 0.583.
With U2G G18C G23U C27U U64A the yeast fitness was no more than 0.5.
For U2G C33G C62U A65U, the yeast fitness was no more than 0.5.
In the case of U3A A70G, the yeast fitness is reported as 1.
For U2G C61U A70G, the yeast fitness was 0.795.
With U2G U3C G10C A69C the yeast fitness was no more than 0.5.
In the case of U2G C46A G68C, the yeast fitness is reported as no more than 0.5.
Variant U2G C5A A57U has a yeast fitness of no more than 0.5.
With U2G U3C A20G C33U G39A the yeast fitness was no more than 0.5.
For U3A A20U A45U G58C G67C, the yeast fitness was no more than 0.5.
In the case of U2G C27A C34G A65G, the yeast fitness is reported as no more than 0.5.
In the case of U2G C31U U64G A65U, the yeast fitness is reported as no more than 0.5.
U2G U64A gave a yeast fitness of 0.776.
With U2G C27U the yeast fitness was 0.878.
U2G C27G showed a yeast fitness of 0.546.
U3A A20C A21G gave a yeast fitness of 0.679.
Variant U2G C4U C60G has a yeast fitness of 0.54.
Work on U2G C4U C62U G68U yielded a yeast fitness of no more than 0.5.
U2G C46G G52A gave a yeast fitness of no more than 0.5.
In the case of U3A A20U C31G, the yeast fitness is reported as 0.535.
Variant U3A C4U C5U G48C C49A G67C A70U has a yeast fitness of 0.663.
U2G G6A G25A A37U A40C showed a yeast fitness of no more than 0.5.
U2G C11A C30A A57U gave a yeast fitness of no more than 0.5.
U3A A65C A70C showed a yeast fitness of 0.679.
Variant U2G U8A G23A U26G A43G has a yeast fitness of 0.576.
In the case of U3A C4G G41A G63C C66A, the yeast fitness is reported as 0.576.
Variant U2G A36G G51A has a yeast fitness of no more than 0.5.
U3A A14U C46G gave a yeast fitness of no more than 0.5.
Work on U2G G12C C49U yielded a yeast fitness of no more than 0.5.
U3A A40C C60U C62G showed a yeast fitness of no more than 0.5.
Variant U2G G6A C27G U54C C62U has a yeast fitness of no more than 0.5.
U2G A42U showed a yeast fitness of 0.804.
With U3A A37C C60A A70G the yeast fitness was no more than 0.5.
For U2G A37C G41A C49U, the yeast fitness was no more than 0.5.
U2G G9C A15G showed a yeast fitness of no more than 0.5.
Variant U2G C24A A45G C61G C62U has a yeast fitness of no more than 0.5.
For U2G G48A G58A, the yeast fitness was 0.614.
Work on U2G C29U G44C U54A yielded a yeast fitness of 0.554.
Work on U2G G25C U28G A42C C61U yielded a yeast fitness of no more than 0.5.
U2G U19G showed a yeast fitness of 1.24.
Work on U2G C5U C34G C62U yielded a yeast fitness of no more than 0.5.
Variant U2G U8C C27U C46U has a yeast fitness of 0.789.
With U2G A20U G25C C49G the yeast fitness was no more than 0.5.
With U2G U26C the yeast fitness was 0.918.
U2G C46A G56C gave a yeast fitness of no more than 0.5.
U2G C49U showed a yeast fitness of 0.957.
U2G A65C gave a yeast fitness of 0.897.
U2G C22U C24G A69C showed a yeast fitness of 0.579.
U3A A14U A42U C55A showed a yeast fitness of no more than 0.5.
U2G A36G A69U showed a yeast fitness of 0.56.
For U2G C33A C49G, the yeast fitness was no more than 0.5.
U3A C4A G18C C34U A36G G63C gave a yeast fitness of no more than 0.5.
U2G U3A showed a yeast fitness of 0.736.
For U2G C33U C34G G48C G67C, the yeast fitness was no more than 0.5.
In the case of U2G C30G C62G, the yeast fitness is reported as 0.591.
Variant U2G G9C A20G A42C C46G C49U has a yeast fitness of 0.602.
U2G C55G gave a yeast fitness of 0.532.
For U2G C27G G67U, the yeast fitness was no more than 0.5.
Variant U2G C27G G67C has a yeast fitness of no more than 0.5.
For U2G A45G, the yeast fitness was 0.869.
In the case of U2G G9C A14C C27U G58A, the yeast fitness is reported as no more than 0.5.
With U2G A57G the yeast fitness was 0.82.
In the case of U2G A57U, the yeast fitness is reported as 0.66.
Work on U3A C4A U8C C29G A37C yielded a yeast fitness of 0.581.
With U2G G17A C24U A36U A37U the yeast fitness was 0.585.
In the case of U3A A20U A42C C55G, the yeast fitness is reported as no more than 0.5.
Variant U2G C29G A43C has a yeast fitness of 0.548.
U2G C11U G23A gave a yeast fitness of no more than 0.5.
For U2G C11G A36C C61G G63A, the yeast fitness was no more than 0.5.
U2G C27U C46U G68C showed a yeast fitness of 0.763.
In the case of U2G C4U A36G A45U, the yeast fitness is reported as 0.537.
Work on U2G C29G U47C yielded a yeast fitness of 0.557.
In the case of U2G C4U C33G A37U U64G, the yeast fitness is reported as no more than 0.5.
Variant U3A A40G U53A has a yeast fitness of no more than 0.5.
U2G U35G A45G C49G U59C C60U A69C showed a yeast fitness of 0.618.
With U3A A14G G23C the yeast fitness was 0.716.
For U3A A36U, the yeast fitness was 0.681.
In the case of U2G C34U A69U, the yeast fitness is reported as 0.543.
Work on U3A A21G A65C yielded a yeast fitness of 0.64.
In the case of U3A A21G A45U G67C, the yeast fitness is reported as no more than 0.5.
With U2G G9C A65C the yeast fitness was 0.548.
U3A A14C C24G C33G gave a yeast fitness of no more than 0.5.
U2G A21G A57C G63A showed a yeast fitness of no more than 0.5.
Work on U3A C4G G6A U26G C66U yielded a yeast fitness of no more than 0.5.
For U3A A40C C62G G68C, the yeast fitness was no more than 0.5.
U2G G6A G23A C29G C55A gave a yeast fitness of 0.508.
Work on U2G A21G A40G yielded a yeast fitness of no more than 0.5.
With U3A A57U the yeast fitness was 0.754.
Variant U3A A57G has a yeast fitness of 0.776.
For U2G C4U C34G, the yeast fitness was no more than 0.5.
U2G G9A A36G A57G C60U gave a yeast fitness of 0.672.
Work on U2G C24G C29G C31G yielded a yeast fitness of 0.515.
Work on U2G C33G C61A yielded a yeast fitness of no more than 0.5.
For U2G A21C C22U C31U C33U C62A, the yeast fitness was no more than 0.5.
In the case of U2G G12C, the yeast fitness is reported as 0.757.
Work on U2G A37C U54C yielded a yeast fitness of no more than 0.5.
For U3A A40C U47A, the yeast fitness was 0.647.
In the case of U2G U26C G56A, the yeast fitness is reported as 0.547.
Variant U2G A45C C49U C55U has a yeast fitness of no more than 0.5.
Work on U2G C24U C29G C61G yielded a yeast fitness of 0.635.
Work on U2G C34U A36C yielded a yeast fitness of no more than 0.5.
Variant U2G C24U A69U has a yeast fitness of 0.681.
In the case of U2G G50C U59A, the yeast fitness is reported as 0.547.
Variant U2G C11G C46G G51C U53A has a yeast fitness of no more than 0.5.
With U2G U7G U16C C34U G50A U54C A65U the yeast fitness was no more than 0.5.
U2G G51A G58C showed a yeast fitness of 0.562.
U2G C24A C31G A45U gave a yeast fitness of no more than 0.5.
With U2G G56A the yeast fitness was 0.896.
Variant U2G C60U has a yeast fitness of 0.782.
For U3A A15C G17C, the yeast fitness was 0.507.
In the case of U2G C33G A45G A70U, the yeast fitness is reported as no more than 0.5.
Variant U2G A42C U47A A65U has a yeast fitness of no more than 0.5.
With U3A C4G A43G U47C the yeast fitness was no more than 0.5.
For U2G G6A C27U G39C, the yeast fitness was no more than 0.5.
For U3A A15U G23C C27U G52A C66U, the yeast fitness was no more than 0.5.
For U3A A14U G50A A69C, the yeast fitness was no more than 0.5.
For U2G G48C G52C C62G C66U, the yeast fitness was no more than 0.5.
For U3A A14G C55U G63C, the yeast fitness was no more than 0.5.
For U2G A40C G63A G68C, the yeast fitness was no more than 0.5.
U2G G25A showed a yeast fitness of 0.986.
U2G G18A C29G C31G gave a yeast fitness of no more than 0.5.
Variant U3A A15C U16A U35A G52C C55A has a yeast fitness of no more than 0.5.
U2G C24A C46A A70C showed a yeast fitness of 1.01.
U2G G9C A20G A42C C46G C49U C66U A69C showed a yeast fitness of no more than 0.5.
Work on U3A A69U yielded a yeast fitness of 0.999.
In the case of U3A A36G A42C, the yeast fitness is reported as 0.647.
Work on U3A A36G A42U yielded a yeast fitness of 0.619.
Variant U3A A14U G41C G67C has a yeast fitness of no more than 0.5.
Work on U2G U7C A69U yielded a yeast fitness of no more than 0.5.
Variant U3A C4A A21U G56C G58A has a yeast fitness of no more than 0.5.
Variant U2G C24G G52C C66U has a yeast fitness of 0.807.
Variant U3A A43C has a yeast fitness of 0.883.
For U3A A43U, the yeast fitness was 0.929.
Work on U2G C27G G63A A65C G68C yielded a yeast fitness of 0.632.
In the case of U2G C31A G56U G67A A70C, the yeast fitness is reported as no more than 0.5.
Work on U2G G48A G58C A65U G67C yielded a yeast fitness of no more than 0.5.
Variant U2G C29G G44C C49G A57U has a yeast fitness of no more than 0.5.
For U3A A15G U28C C60A, the yeast fitness was 0.522.
With U2G C4A C22U U28G A42U C62U A70U the yeast fitness was no more than 0.5.
Variant U3A A15G U19A U32C G41A G50A has a yeast fitness of no more than 0.5.
With U2G A45U C66U the yeast fitness was 0.555.
For U3A A15G C24A, the yeast fitness was no more than 0.5.
U3A A36U C55A C62U showed a yeast fitness of no more than 0.5.
Work on U2G C31G A57U C60A yielded a yeast fitness of no more than 0.5.
In the case of U2G U7C C29G C60A, the yeast fitness is reported as no more than 0.5.
U2G U28G G51C U64A C66U A69C gave a yeast fitness of no more than 0.5.
Variant U3A C4A U8C C29G A37C C62U A70U has a yeast fitness of no more than 0.5.
U2G C22A G56A U59G gave a yeast fitness of no more than 0.5.
U2G C34G G39C gave a yeast fitness of no more than 0.5.
Variant U3A A21C C24G G56A has a yeast fitness of no more than 0.5.
For U2G C11G A20U C24G A42G, the yeast fitness was no more than 0.5.
For U2G U3A C5U U7C U8C A20C U35C A37U A57C, the yeast fitness was no more than 0.5.
In the case of U2G C4A G38C G50A, the yeast fitness is reported as 0.713.
Variant U2G G48C C66U has a yeast fitness of 0.519.
Variant U2G U7G U16C C34U U54C A65U has a yeast fitness of no more than 0.5.
U2G G18A C29G C31G G52A showed a yeast fitness of no more than 0.5.
U2G U28C showed a yeast fitness of 0.825.
With U2G U28A the yeast fitness was 0.645.
For U3A A14C, the yeast fitness was 0.567.
